Test results reported in ChEMBL document CHEMBL4689842, “EUbOPEN Chemogenomics Library wave 1” (2021).

Test system: Fibroblast
Test: Multiplex assay against human fibroblast
Assay type: toxicity, cell-based
In short: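 Values for tubulin, mitochondrial-mass and membrane-permeability phenotypes are per cents of cells with healthy nuclei. These cells were identified by CellPathfinder machine-learning gating of live cells that had been stained at seeding with Hoechst33342, BioTracker Green Microtubule Cytoskeleton Dye, MitoTracker Red and Annexin V Alexa Fluor 680 and imaged on a CQ1 microscope at 37°C and 5% CO2 after compound addition. The gating first set Hoechst high-intensity objects apart from normal cells, then split normal cells into healthy, pyknosed or fragmented nuclei, and pyknosed cells into mitotic or apoptotic.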

[1] = 12 h, 1 µM, compound concentration 1 uM, replicate 1
[2] = 12 h, 1 µM, compound concentration 1 uM, replicate 2
[3] = 12 h, 10 µM, compound concentration 10 uM, replicate 1
[4] = 12 h, 10 µM, compound concentration 10 uM, replicate 2
[5] = 24 h, 1 µM, compound concentration 1 uM, replicate 1
[6] = 24 h, 1 µM, compound concentration 1 uM, replicate 2
[7] = 24 h, 10 µM, compound concentration 10 uM, replicate 1
[8] = 24 h, 10 µM, compound concentration 10 uM, replicate 2

SMILES: CN(C)C/C=C/C(=O)Nc1cc2c(Nc3ccc(F)c(Cl)c3)ncnc2cc1O[C@H]1CCOC1.O=C(O)/C=C\C(=O)O.O=C(O)/C=C\C(=O)O [AFATINIB DIMALEATE]
- Population Apoptotic (%) [1]: 66%
- Population Fragmented Nuclei (%) [1]: 30%
- Population Healthy Nuclei (%) [1]: 53%
- Population Hoechst High Intensity Objects (%) [1]: 13%
- Population Membrane Permeable-Phenotype (%) [1]: 13%
- Population Mitochondria Different-Phenotype (%) [1]: 3%
- Population Mitotic Cells (%) [1]: 33%
- Population Normal (%) [1]: 86%
- Population Pyknosed Nuclei (%) [1]: 16%
- Population Tubulin-Different-Phenotype (%) [1]: 10%
- Total Cell Count [1]: 234
- Population Apoptotic (%) [2]: 45%
- Population Fragmented Nuclei (%) [2]: 60%
- Population Healthy Nuclei (%) [2]: 21%
- Population Hoechst High Intensity Objects (%) [2]: 38%
- Population Membrane Permeable-Phenotype (%) [2]: 7%
- Population Mitochondria Different-Phenotype (%) [2]: 30%
- Population Mitotic Cells (%) [2]: 54%
- Population Normal (%) [2]: 61%
- Population Pyknosed Nuclei (%) [2]: 18%
- Population Tubulin-Different-Phenotype (%) [2]: 15%
- Total Cell Count [2]: 99
- Population Apoptotic (%) [3]: 58%
- Population Fragmented Nuclei (%) [3]: 27%
- Population Healthy Nuclei (%) [3]: 50%
- Population Hoechst High Intensity Objects (%) [3]: 24%
- Population Membrane Permeable-Phenotype (%) [3]: 18%
- Population Mitochondria Different-Phenotype (%) [3]: 12%
- Population Mitotic Cells (%) [3]: 41%
- Population Normal (%) [3]: 75%
- Population Pyknosed Nuclei (%) [3]: 22%
- Population Tubulin-Different-Phenotype (%) [3]: 68%
- Total Cell Count [3]: 247
- Population Apoptotic (%) [4]: 22%
- Population Fragmented Nuclei (%) [4]: 33%
- Population Healthy Nuclei (%) [4]: 52%
- Population Hoechst High Intensity Objects (%) [4]: 34%
- Population Membrane Permeable-Phenotype (%) [4]: 16%
- Population Mitochondria Different-Phenotype (%) [4]: 13%
- Population Mitotic Cells (%) [4]: 77%
- Population Normal (%) [4]: 65%
- Population Pyknosed Nuclei (%) [4]: 13%
- Population Tubulin-Different-Phenotype (%) [4]: 91%
- Total Cell Count [4]: 104
- Population Apoptotic (%) [5]: 72%
- Population Fragmented Nuclei (%) [5]: 35%
- Population Healthy Nuclei (%) [5]: 53%
- Population Hoechst High Intensity Objects (%) [5]: 18%
- Population Membrane Permeable-Phenotype (%) [5]: 5%
- Population Mitochondria Different-Phenotype (%) [5]: 7%
- Population Mitotic Cells (%) [5]: 27%
- Population Normal (%) [5]: 81%
- Population Pyknosed Nuclei (%) [5]: 10%
- Population Tubulin-Different-Phenotype (%) [5]: 13%
- Total Cell Count [5]: 247
- Population Apoptotic (%) [6]: 50%
- Population Fragmented Nuclei (%) [6]: 54%
- Population Healthy Nuclei (%) [6]: 28%
- Population Hoechst High Intensity Objects (%) [6]: 34%
- Population Membrane Permeable-Phenotype (%) [6]: 0%
- Population Mitochondria Different-Phenotype (%) [6]: 6%
- Population Mitotic Cells (%) [6]: 50%
- Population Normal (%) [6]: 65%
- Population Pyknosed Nuclei (%) [6]: 17%
- Population Tubulin-Different-Phenotype (%) [6]: 12%
- Total Cell Count [6]: 87
- Population Apoptotic (%) [7]: 57%
- Population Fragmented Nuclei (%) [7]: 29%
- Population Healthy Nuclei (%) [7]: 54%
- Population Hoechst High Intensity Objects (%) [7]: 38%
- Population Membrane Permeable-Phenotype (%) [7]: 19%
- Population Mitochondria Different-Phenotype (%) [7]: 21%
- Population Mitotic Cells (%) [7]: 42%
- Population Normal (%) [7]: 61%
- Population Pyknosed Nuclei (%) [7]: 15%
- Population Tubulin-Different-Phenotype (%) [7]: 61%
- Population Apoptotic (%) [8]: 66%
- Population Fragmented Nuclei (%) [8]: 49%
- Population Healthy Nuclei (%) [8]: 36%
- Population Hoechst High Intensity Objects (%) [8]: 35%
- Population Membrane Permeable-Phenotype (%) [8]: 34%
- Population Mitochondria Different-Phenotype (%) [8]: 26%
- Population Mitotic Cells (%) [8]: 33%
- Population Normal (%) [8]: 64%
- Population Pyknosed Nuclei (%) [8]: 14%
- Population Tubulin-Different-Phenotype (%) [8]: 82%
- Total Cell Count [8]: 98

SMILES: CCOc1cc(N2CCC(O)CC2)ccc1Nc1ncc2c(n1)N(C1CCCC1)CCC(=O)N2C
- Population Apoptotic (%) [1]: 64%
- Population Fragmented Nuclei (%) [1]: 25%
- Population Healthy Nuclei (%) [1]: 58%
- Population Hoechst High Intensity Objects (%) [1]: 12%
- Population Membrane Permeable-Phenotype (%) [1]: 8%
- Population Mitochondria Different-Phenotype (%) [1]: 7%
- Population Mitotic Cells (%) [1]: 35%
- Population Normal (%) [1]: 87%
- Population Pyknosed Nuclei (%) [1]: 16%
- Population Tubulin-Different-Phenotype (%) [1]: 11%
- Total Cell Count [1]: 197
- Population Apoptotic (%) [2]: 0%
- Population Fragmented Nuclei (%) [2]: 46%
- Population Healthy Nuclei (%) [2]: 48%
- Population Hoechst High Intensity Objects (%) [2]: 33%
- Population Membrane Permeable-Phenotype (%) [2]: 17%
- Population Mitochondria Different-Phenotype (%) [2]: 17%
- Population Mitotic Cells (%) [2]: 100%
- Population Normal (%) [2]: 66%
- Population Pyknosed Nuclei (%) [2]: 4%
- Population Tubulin-Different-Phenotype (%) [2]: 39%
- Total Cell Count [2]: 71
- Population Apoptotic (%) [3]: 84%
- Population Fragmented Nuclei (%) [3]: 23%
- Population Healthy Nuclei (%) [3]: 58%
- Population Hoechst High Intensity Objects (%) [3]: 14%
- Population Membrane Permeable-Phenotype (%) [3]: 8%
- Population Mitochondria Different-Phenotype (%) [3]: 2%
- Population Mitotic Cells (%) [3]: 15%
- Population Normal (%) [3]: 85%
- Population Pyknosed Nuclei (%) [3]: 17%
- Population Tubulin-Different-Phenotype (%) [3]: 1%
- Total Cell Count [3]: 291
- Population Apoptotic (%) [4]: 37%
- Population Fragmented Nuclei (%) [4]: 50%
- Population Healthy Nuclei (%) [4]: 36%
- Population Hoechst High Intensity Objects (%) [4]: 29%
- Population Membrane Permeable-Phenotype (%) [4]: 27%
- Population Mitochondria Different-Phenotype (%) [4]: 4%
- Population Mitotic Cells (%) [4]: 62%
- Population Normal (%) [4]: 70%
- Population Pyknosed Nuclei (%) [4]: 13%
- Population Tubulin-Different-Phenotype (%) [4]: 18%
- Population Apoptotic (%) [5]: 72%
- Population Fragmented Nuclei (%) [5]: 27%
- Population Healthy Nuclei (%) [5]: 56%
- Population Hoechst High Intensity Objects (%) [5]: 12%
- Population Membrane Permeable-Phenotype (%) [5]: 6%
- Population Mitochondria Different-Phenotype (%) [5]: 6%
- Population Mitotic Cells (%) [5]: 27%
- Population Normal (%) [5]: 87%
- Population Pyknosed Nuclei (%) [5]: 15%
- Population Tubulin-Different-Phenotype (%) [5]: 7%
- Total Cell Count [5]: 211
- Population Apoptotic (%) [6]: 66%
- Population Fragmented Nuclei (%) [6]: 57%
- Population Healthy Nuclei (%) [6]: 35%
- Population Hoechst High Intensity Objects (%) [6]: 40%
- Population Membrane Permeable-Phenotype (%) [6]: 26%
- Population Mitochondria Different-Phenotype (%) [6]: 20%
- Population Mitotic Cells (%) [6]: 33%
- Population Normal (%) [6]: 59%
- Population Pyknosed Nuclei (%) [6]: 7%
- Population Tubulin-Different-Phenotype (%) [6]: 26%
- Total Cell Count [6]: 71
- Population Apoptotic (%) [7]: 67%
- Population Fragmented Nuclei (%) [7]: 17%
- Population Healthy Nuclei (%) [7]: 62%
- Population Hoechst High Intensity Objects (%) [7]: 19%
- Population Membrane Permeable-Phenotype (%) [7]: 5%
- Population Mitochondria Different-Phenotype (%) [7]: 1%
- Population Mitotic Cells (%) [7]: 32%
- Population Normal (%) [7]: 80%
- Population Pyknosed Nuclei (%) [7]: 19%
- Population Tubulin-Different-Phenotype (%) [7]: 1%
- Total Cell Count [7]: 308
- Population Apoptotic (%) [8]: 60%
- Population Fragmented Nuclei (%) [8]: 40%
- Population Healthy Nuclei (%) [8]: 50%
- Population Hoechst High Intensity Objects (%) [8]: 28%
- Population Membrane Permeable-Phenotype (%) [8]: 18%
- Population Mitochondria Different-Phenotype (%) [8]: 3%
- Population Mitotic Cells (%) [8]: 40%
- Population Normal (%) [8]: 72%
- Population Pyknosed Nuclei (%) [8]: 9%
- Population Tubulin-Different-Phenotype (%) [8]: 14%
- Total Cell Count [8]: 75
